# Assay results gathered from unrelated publications.
# Target: Dual specificity protein kinase TTK (TTK, Homo sapiens, UniProt P33981)
# Sequence (P33981 1-857, as in one of the studies): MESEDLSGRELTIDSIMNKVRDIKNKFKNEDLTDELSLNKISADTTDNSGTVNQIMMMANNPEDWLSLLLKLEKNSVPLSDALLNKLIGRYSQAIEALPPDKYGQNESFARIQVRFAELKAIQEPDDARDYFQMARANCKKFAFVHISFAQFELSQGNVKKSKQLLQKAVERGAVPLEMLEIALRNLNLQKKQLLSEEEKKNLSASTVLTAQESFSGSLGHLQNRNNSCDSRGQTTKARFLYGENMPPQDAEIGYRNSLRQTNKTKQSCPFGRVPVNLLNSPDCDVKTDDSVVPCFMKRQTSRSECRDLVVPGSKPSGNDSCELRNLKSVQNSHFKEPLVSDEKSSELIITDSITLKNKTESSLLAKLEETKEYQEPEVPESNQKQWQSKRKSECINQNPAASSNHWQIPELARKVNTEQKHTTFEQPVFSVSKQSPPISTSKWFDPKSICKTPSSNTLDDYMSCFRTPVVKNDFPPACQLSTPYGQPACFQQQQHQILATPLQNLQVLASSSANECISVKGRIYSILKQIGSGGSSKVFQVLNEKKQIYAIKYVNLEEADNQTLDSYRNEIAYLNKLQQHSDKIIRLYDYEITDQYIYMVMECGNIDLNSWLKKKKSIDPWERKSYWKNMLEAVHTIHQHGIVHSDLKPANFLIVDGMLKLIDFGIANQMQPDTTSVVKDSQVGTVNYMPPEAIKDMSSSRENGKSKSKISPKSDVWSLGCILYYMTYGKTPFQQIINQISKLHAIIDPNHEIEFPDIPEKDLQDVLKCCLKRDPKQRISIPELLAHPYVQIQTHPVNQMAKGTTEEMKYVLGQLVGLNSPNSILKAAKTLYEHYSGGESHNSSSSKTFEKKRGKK
SMILES,effect on,mode,technique,tested at,measurement,value
COc1ncccc1-c1cnn2ccc(N3CCN(C(=O)OC(C)C)CC3)nc12,binding,,competition with immobilised ligand,1 µM,remaining binding,100%
Cn1cncc1[C@@](O)(COc1ccc(C#N)cc1-c1ccc(OC(F)(F)F)cc1)c1ccc(C#N)cc1,cell-free assay,,competition with immobilised ligand,1 µM,remaining binding,100%
Cn1cc(-c2cccc(N3CCc4c(sc5c4CC(C)(C)C5)C3=O)c2CO)cc(Nc2ccncn2)c1=O,enzyme activity,inhibitor,,1 µM,inhibition,-3%
N#CC1(c2ccccn2)CCN(Cc2cc(C(=O)O)c(=O)n3ccccc23)CC1,cell-free assay,,competition with immobilised ligand,1 µM,remaining binding,88%
O=c1[nH]c2ccccc2n1C1CCN(Cc2ccc(-c3[nH]c4cc5ncnc5cc4nc3-c3ccccc3)cc2)CC1,cell-free assay,,,0.5 µM,remaining signal,104%
Cn1cc(-c2cc(F)cc(N3CCn4c(cc5c4CCCC5)C3=O)c2CO)cc(Nc2ccc(N3CCN(C4COC4)CC3)cn2)c1=O,enzyme activity,inhibitor,,0.1 µM,inhibition,-17%
Nc1ncc(-c2nc(N3CCOCC3)nc(N3CCOCC3)n2)c(C(F)F)n1,binding,,competition with immobilised ligand,10 µM,remaining binding,84%
Cc1nn(C)cc1-c1nc2c(N3CCN(Cc4ccc(Cl)cc4)CC3)c(Cl)cnc2[nH]1,binding,,competition with immobilised ligand,1 µM,remaining binding,100%
CC(C)(C)c1cc(C=C(C#N)C#N)cc(Br)c1O,enzyme activity,inhibitor,,0.5 µM,remaining activity,101%
